Source: ChEMBL document CHEMBL4513216, “Probing the Open Global Health Chemical Diversity Library for Multistage-Active Starting Points for Next-Generation Antimalarials” (ACS Infect Dis, 2020)

Experiment: Toxicity liver stage against HepG2, at 10uM
Type: cell-based
Design: test concentration 10 uM, cell line HepG2-A16-CD81EGFP
Conditions: human, HepG2-A16-CD81EGFP cells; read-out: INHIBITION
Outline: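 Uninfected HepG2-A16-CD81EGFP cells, 3 × 10^3 per well, 1536-well, plated on prespotted compound at 10 μM final, parasite-free screening media added to match infected plates; puromycin 10 μM positive, DMSO 0.5% negative; run in parallel with 48 h PbLuc assay at 37 °C, 5% CO2; viability by CellTiter-Glo luminescence, normalized to controls.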

Structure (SMILES)	cytotoxicity at 10 µM [%]
c1ccc(C(Cn2cnnc2)N2CCOCC2)nc1 (stereo not given)	0.997
CNC(=O)C1(c2cnccn2)CCCN1C(=O)c1cccc(F)c1 (stereo not given)	-29.6
CN1CCN(C[C@@H]2OC[C@H]3CN(Cc4ccncc4)CC[C@H]32)CC1	1.96
CC(C)Nc1nc2c(c(N(C)C)n1)CCN(C(=O)c1cc[nH]n1)CC2	6.59
CN(C)CCN1CC(C(=O)N(C)Cc2cc3cc(F)ccc3[nH]2)CC1=O (stereo not given)	-1.03
COc1ccc(C(=O)Nc2ccc3ncn(C(C)C)c(=O)c3c2)cc1	4.04
CCC(C)(C)C(=O)NCCCOC1CCOC1 (stereo not given)	-6.21
CC(NC(=O)CCCc1nc(C(C)(C)C)no1)c1ccccn1 (stereo not given)	-5.81
CC(CC(=O)NCCNS(C)(=O)=O)C1CCCCC1 (stereo not given)	6.43
Cn1ccc(NC(=O)CN2CCC(Oc3cnccn3)CC2)n1	4.3
CCC1=NN2C(=N)C(=Cc3cccn3-c3ccc(Cl)cc3)C(=O)N=C2S1	7.92
CCn1nc(NC(=O)Cn2ccc(C(C)=O)n2)c2ccccc21	12.8
Cc1cccc(CN2CCc3[nH]nc(C(=O)N(C)C)c3C2)n1	-0.596
CCOC(=O)CCNC(=O)c1cccc2ccc(C)nc12	-5.15
CCS(=O)(=O)N1CCN(C(=O)C(C)C)CC2(CC(=O)N(C)C2)C1 (stereo not given)	8.4
CCOCC(=O)N1CCn2cc(CN(C)Cc3ccco3)nc2C1	4.73
CC(c1ccc(C(F)(F)F)cc1)N1CCN(CCS(C)(=O)=O)CC1 (stereo not given)	3.25
O=C(CSc1ccncc1)N1CCC2(CC1)c1ccccc1CC2O (stereo not given)	-2.36
COc1cc2cc(C(=O)NCC(=O)O)n(C)c2c(OC)c1OC	-77.3
CCS(=O)(=O)CC(=O)NC(C)c1ccccc1Oc1ccccc1 (stereo not given)	-2.97
CCCC1(CO)CCCN(Cc2nccs2)C1 (stereo not given)	1.41
CCn1cc2c(n1)C(COC)CN(C(=O)c1ccccn1)C2 (stereo not given)	2.61

Structure (SMILES)	cytotoxicity at 10 µM [%]
CCN(CC)C(=O)CCn1ncc2c(Cl)cccc21	12.4
CN(CC1CCCCC1)C(=O)c1cn(C)nc1-c1cccnc1	2.2
Cc1cc(C(=O)N2CCCC3(COCCN(c4ccccc4)C3)C2)[nH]n1 (stereo not given)	-1.56
CN1CCC(C2CCN(Cc3cccc(-n4cccn4)c3)CC2)C1 (stereo not given)	-6.15
O=C(c1cc(C2CC2)on1)N1CC[C@]2(C[C@H](Oc3cccnc3)CO2)C1	-9.63
Cc1ccsc1[C@@H]1CCN(C(=O)Cc2ccc(O)cc2)C[C@H]1O	-2.59
O=C(NCCCc1ccncc1)C1CCCN(Cc2ccco2)C1 (stereo not given)	20.1
CC(C)c1nc(CN(C)C2CCN(Cc3nnc(C4CC4)o3)C2)no1 (stereo not given)	5.87
NC(=O)Cn1cc(NC(=O)N2CCCC2)cn1	-8.67
Cc1ccc(N2CCCC(NC(=O)Nc3cnn(C)c3)C2=O)cc1 (stereo not given)	-44
CC(=O)N1CCCCCC1C1CCN(c2ncccc2C#N)CC1 (stereo not given)	-7.13
CC(C)NC(=O)N1CCCn2cnc(CO)c2C1	-151
COCc1nc2cc(NCc3ccc(C)o3)ccc2o1	-9.41
O=C(Cn1cc(C(=O)O)ccc1=O)Nc1ccc(F)cc1Cl	0.381
Cc1cc(C)n(CC2CCCN2C(=O)c2cn[nH]c2C)n1 (stereo not given)	-11.6
COCC(=O)N[C@H](C)c1onc(-c2ccc(OC)cc2)c1C(=O)O	4.82
CC(C)c1nc2n(n1)CC(NCc1ncc(-c3ccccc3)o1)CC2 (stereo not given)	-0.361
CN1C[C@@H]2CN(C(=O)NCc3ccccc3)CCC[C@]2(C(=O)O)C1	9.55
COC(=O)c1ccc(N2CCN(C(=O)c3ccco3)C(C)C2)cc1 (stereo not given)	-8.15
O=C(c1cccnc1)N1CCOC(c2ccc(-c3cncnc3)cn2)C1 (stereo not given)	-16
Cc1ncc(CN2CCCC(c3cc(C(F)(F)F)[nH]n3)C2)s1 (stereo not given)	-17.8
O=C(O)c1cccc(S(=O)(=O)N2CCOc3ccccc32)c1	-5.92

Structure (SMILES)	cytotoxicity at 10 µM [%]
COCCOCC(=O)N1C[C@@H]2CC[C@H](Oc3ccccc3Cl)[C@@H]2C1	-10.9
CC(C)c1nn(C)c(N(C)C)c1CNCC(O)COc1ccccc1 (stereo not given)	0.142
O=C(c1cccc2c1OCO2)N1CCCC(n2cccn2)C1 (stereo not given)	-8.72
Cc1cc(C)n(CC2CN(Cc3nc(C4CC4)no3)CCO2)n1 (stereo not given)	-5.13
O=C1CCC(C(=O)N2CCOC(Cc3ccc(F)cc3)C2)=NN1 (stereo not given)	-6.26
Clc1ccc(-c2nnc(CNCCn3cccn3)o2)c(Cl)c1	-4.86
O=C(COc1ccc(C(F)(F)F)cc1)NS(=O)(=O)c1cccnc1	-7.44
CCN1Cc2cc(F)ccc2N(C(C)=O)CCC1=O	-4.78
CC(C)(C(=O)NCC(=O)NC1CC1)c1ccccc1F	-4.9
Cc1c(-c2nc3cc(S(=O)(=O)N4CCCC4)ccc3n2C)cnn1C	2.2
O=C(Nc1ccccc1-c1cccs1)N1CCN(CC(F)F)CC1	-2.11
O=C(CN1CCCCC1Cn1cncn1)NC1CCN(C2CC2)CC1 (stereo not given)	-19.3
NC(=O)C1(Cc2ccccc2-c2cncnc2)CCCNC1 (stereo not given)	3.35
CNCc1n[nH]c(=O)n1-c1ccccc1Oc1ccccc1	-4.88
CCc1ccc(CN(CCCn2ccnc2)Cc2ccc(C)s2)o1	3.86
CC(C)(C)CC(=O)Nc1ccccc1SCC(N)=O	-138
O=C(Cn1nc2c(cc1=O)CCCC2)N[C@@H](C(=O)O)c1ccccc1	5.76
COC(=O)NCc1ccc(NC(=O)CC2=CCCCC2)cc1	2.97
CC(c1ccc(F)cc1F)N1CCN(CCC(=O)NC(N)=O)CC1 (stereo not given)	-8.58
COc1cc(CNC(C)Cn2cccn2)cc2c1OCCO2 (stereo not given)	1.67
CNCc1ccc([C@@H]2CN(C)C[C@H]2C(N)=O)cc1	7.67
CCCS(=O)(=O)N[C@H]1CN(c2ncccc2C(N)=O)C[C@@H]1C(C)C	5.78

Structure (SMILES)	cytotoxicity at 10 µM [%]
Cc1cc(C(N)=O)c2c(Br)cccc2n1	1.09
CCOC(=O)C1CCN(Cc2c(O)ccc3oc4c(c23)CCCC4)CC1	-1.2
O=C1CC2(CCN(CCCO)CC2)CN1Cc1ccc(F)c(F)c1	-7.73
CCN1C(=O)[C@]2(CC[C@@H]3CN(C(=O)Nc4ccc(F)cc4)C[C@@H]32)N=C1C	3.22
Cc1cc(NCCC(=O)NC2CCCC2)nc(-c2ccncc2)n1	2.25
COc1ccc(C2CCCN2C(=O)c2cc3c([nH]c2=O)CCC3)cc1 (stereo not given)	-10.7
CCOC(=O)N1CCCn2nc(C(=O)NCCN(C)C)cc2C1	3.13
CCCc1nc(C(=O)N2CCN(C(=O)OC)CC2)cs1	-9.85
COCc1ncn2c1CN(C(=O)c1ccc[nH]1)CC2	1.84
COC(=O)CNc1cc(C(=O)NCC(F)(F)F)cc(F)c1C	6.05
COCCN(C)C[C@@H]1CN(C(=O)c2cccc(C#N)c2)C[C@@H]1CO	14.5
CN(C)CCSc1ccc(NC(=O)c2nccn3ccnc23)cc1	-6.25
CCCS(=O)(=O)NCc1nc(C)cc(N2CCCC2)n1	8.09
O=C(NCC1Cn2nnc(-c3ccccc3)c2CO1)c1ccc[nH]1 (stereo not given)	-1.2
COc1cccc(OCCNCc2ccccc2)c1	10.7
Cc1cc(NC(=O)N(C)C2CCN(c3ccccc3F)C2=O)n(C)n1 (stereo not given)	-7.52
CCS(=O)(=O)N[C@H]1CN(CC(C)(C)N2CCOCC2)C[C@@H]1C1CC1	1.04
COCc1c(C(=O)N2CCCC(N(C)Cc3ccccc3)C2)noc1C (stereo not given)	-16.8
O=C(NC[C@H]1OC[C@@H]2CCN(c3ncccn3)C[C@@H]21)c1ccnnc1	7.37
Cc1ccc2c(ccn2CCC(=O)O)c1	-3.69
CN(CC(=O)NC(C)(C#N)C1CC1)Cc1nnc(C2CC2)n1C (stereo not given)	7.32
Cc1nccnc1N1CCC(Cc2ccccc2Cl)(C(=O)O)CC1	12.6

Structure (SMILES)	cytotoxicity at 10 µM [%]
COc1ccccc1-c1ccc(C2CCCN(C(C)=O)C2)nc1 (stereo not given)	-4.96
Cn1ccnc1CN1C[C@@H](F)[C@@H](OCc2nc3cnccc3[nH]2)C1	3.39
CCCc1n[nH]c(=O)n1Cc1ccccc1F	2.24
CCCC12CN3CC(C)(CN(C1)C3c1[nH]c(=O)[nH]c(=O)c1C)C2=O (stereo not given)	3.15
Cc1ccc2cnn(CCC(=O)Nc3c(C)nn(C)c3C)c2c1	-13.4
CCc1nc(C2CCCN2CC(=O)N2CCCc3ccccc32)no1 (stereo not given)	-25.2
CC(C)(C)c1nc(CN2CCCC(Cn3cncn3)C2)no1 (stereo not given)	-0.0792
CCN1CCC2(CCC1=O)CN(c1ccnc(SC)n1)CCN2C (stereo not given)	17.7
CC(CN1CCCCCC1)NCc1nncn1C1CCCCC1 (stereo not given)	-5.59
CCc1cccc(C)c1NC(=O)C1CC(=O)N(Cc2ccccn2)C1 (stereo not given)	1.09
COc1cccc(-n2nnc(C(=O)N3CCCCCC3)c2C)c1	-9.71
Cc1noc(C)c1CN1CC[C@@H]2O[C@@H](COCC(C)C)CC[C@@H]21	-0.125
CCNC(=O)[C@@H]1C[C@H](N)CN1C(=O)c1cccc(CCC(C)(C)O)c1	4.61
Cc1cccc(CN2CCc3onc(CO)c3C2)n1	6.81
CCCC(Nc1c(C#N)c(=O)n(C)c(=O)n1C)c1ccc(F)cc1F (stereo not given)	-13.2
COc1cc(NCC(O)CN2CCCCCC2)ncn1 (stereo not given)	2.8
O=C(c1ccsc1)N1CCc2c(CN3CCCC3)n[nH]c2C1	5.04
Cc1nc(CCN)cc(N2CCC(O)(c3ccc(Cl)cc3)CC2)n1	-2.24
O=C(O)[C@]12CCCN(Cc3ccccc3)C[C@H]1CN(c1ncccn1)C2	-8.33
CN(c1ncc(C(=O)Nc2ccccc2)c(N)n1)C1CCCCC1	-6.21
CNC1CCCN(Cc2noc(C3CC3)n2)C1 (stereo not given)	0.95
Cc1ccc2c(c1)c(C)cc(=O)n2CCC#N	5.81
